# Data as given in ChEMBL document CHEMBL1129245, “N-heteroaryl-2-phenyl-3-(benzyloxy)piperidines: a novel class of potent orally active human NK1 antagonists” (J Med Chem, 1996).
# Columns and labels:
# [1] = species: Oryctolagus cuniculus; assay: Displacement of [3H]diltiazem from rabbit skeletal muscle calcium channel; assay type: tissue-based; conditions: Muscle tissue
# [2] = target: Substance-P receptor (Homo sapiens, UniProt P25103); assay: Displacement of [125 I]-Tyr8 SP from the cloned human Tachykinin receptor 1 expressed in CHO cells; assay type: cell-based
# Chain of Substance-P receptor (P25103 whole entry): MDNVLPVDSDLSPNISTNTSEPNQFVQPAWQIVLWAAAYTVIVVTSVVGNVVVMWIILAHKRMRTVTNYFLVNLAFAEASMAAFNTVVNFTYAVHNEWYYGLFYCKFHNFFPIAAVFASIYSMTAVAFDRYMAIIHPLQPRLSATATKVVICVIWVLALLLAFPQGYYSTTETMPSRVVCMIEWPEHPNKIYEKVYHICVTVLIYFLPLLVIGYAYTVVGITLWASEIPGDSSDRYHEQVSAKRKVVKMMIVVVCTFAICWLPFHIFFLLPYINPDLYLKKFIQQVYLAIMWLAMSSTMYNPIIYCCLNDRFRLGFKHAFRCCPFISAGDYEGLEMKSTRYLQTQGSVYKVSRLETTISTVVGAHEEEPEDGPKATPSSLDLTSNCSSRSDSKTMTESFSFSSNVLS
# [3] = tested on: Cavia porcellus; assay: Inhibition of SP- induced dermal guinea pig after peroral administration; assay type: functional; conditions: read-out: ID50 (the source's name)
# How it was run: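 Guinea pigs dosed orally with antagonist, then challenged 1 h later with intradermal substance P. Vascular leakage measured as extravasation of Evans blue dye. ID50 (mg/kg po) taken from dose-response data, 5-12 animals per data point.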
# [4] = tested on: Rattus norvegicus; assay: Inhibition of […] of the rat after intravenous administration; assay type: functional; conditions: read-out: ID50 (the source's name)
# How it was run: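 Rats given test compound intravenously. Plasma extravasation in the dura mater measured, n = 8-10. ID50 reported in mg/kg iv.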
Binding affinity [1] [µM],IC50 [2] [nM],Structure (SMILES),ED50 [3] [mg/kg],ED50 [4] [mg/kg]
> 5,–,FC(F)(F)c1cc(CO[C@H]2CCCN(Cc3nn[nH]n3)[C@H]2c2ccccc2)cc(C(F)(F)F)c1,–,–
10,0.8,FC(F)(F)c1cc(CO[C@H]2CCCN(Cc3n[nH]c(S)n3)[C@H]2c2ccccc2)cc(C(F)(F)F)c1,–,–
4,–,COc1ccccc1CN[C@H]1CCCN[C@H]1c1ccccc1 [CP-99994],1.6,0.052
